The values that follow come from article PMC3155308 (The EMBO Journal, 2011).

Test [1] relates to myosin-X MyTH4–FERM cassette. Briefly: Pull-down with GST-fused C-terminal tail peptides of α- and β-tubulins. Conditions: 20 mM Tris–HCl (pH 8.0), 50 mM NaCl, 1 mM DTT, 4°C, 30 min. It is filed as binding, human. The method, boiled down: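 Purified MyTH4–FERM cassette was mixed with GST-fused α1A-tubulin (399–451) or β2B-tubulin (390–445) tail peptide in 20 mM Tris–HCl pH 8.0, 50 mM NaCl, 1 mM DTT at 4°C for 30 min. Glutathione-Sepharose was then added for 10 min at 4°C, with five washes. Elution used 20 mM glutathione in 50 mM Tris–HCl pH 8.0 with 150 mM NaCl, then SDS–PAGE.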

For test [2], the target named is T1, myosin-X MyTH4–FERM cassette K1647D/K1650D (human, UniProt Q9HD67 1486-2058, Δ20 deletion (residues 1872–1891) | K1647D | K1650D).
T1 sequence (looked up): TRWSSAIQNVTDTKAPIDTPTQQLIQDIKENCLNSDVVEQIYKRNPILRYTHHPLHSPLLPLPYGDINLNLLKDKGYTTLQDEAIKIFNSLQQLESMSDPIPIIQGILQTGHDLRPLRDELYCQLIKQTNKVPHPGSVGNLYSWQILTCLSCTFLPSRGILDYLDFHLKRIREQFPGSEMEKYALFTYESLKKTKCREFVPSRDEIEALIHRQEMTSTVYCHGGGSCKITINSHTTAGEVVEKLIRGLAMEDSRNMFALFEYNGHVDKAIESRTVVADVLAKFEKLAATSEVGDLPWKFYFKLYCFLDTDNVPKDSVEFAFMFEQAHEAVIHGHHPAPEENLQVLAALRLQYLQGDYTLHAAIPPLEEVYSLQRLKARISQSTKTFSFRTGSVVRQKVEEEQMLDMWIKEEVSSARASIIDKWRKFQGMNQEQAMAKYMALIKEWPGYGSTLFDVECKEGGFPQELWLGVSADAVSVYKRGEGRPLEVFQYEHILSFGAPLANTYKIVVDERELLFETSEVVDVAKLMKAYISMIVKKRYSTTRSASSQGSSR
Briefly: pull-down.

In test [3] the target is T2, myosin-X MyTH4–FERM cassette F2002K (human, UniProt Q9HD67 1486-2058, Δ20 deletion (residues 1872–1891) | F2002K).
T2 sequence (looked up): T1 sequence (looked up) with D162K, D165K, F497K
The test is described as follows: pull-down.

Test [4] relates to C-terminal acidic tail peptide of β2B-tubulin. The test is described as follows: Pull-down of wild-type and mutated MyTH4–FERM cassettes with GST-tubulin tail. It is filed as binding. Conditions: SDS–PAGE. The method, boiled down:
(§1)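 Human myosin-X MyTH4–FERM cassette (wild type or site-directed mutants) was expressed in E. coli BL21Star(DE3) at 20°C with 0.1 mM IPTG. It was Ni-NTA purified, then His-tag cleaved with HRV3C, then run over cation exchange and gel filtration. GST bait was human DCC 1390–1447 or β2B-tubulin 390–445. Cassette and bait were mixed with glutathione-Sepharose at 4°C, washed, and eluates resolved by SDS–PAGE.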

Test [5] deals with DCC P3 peptide. The test is described as follows: Pull-down of wild-type and mutated MyTH4–FERM cassettes with GST-DCC P3 peptide. It is filed as binding, human. Conditions: SDS–PAGE. In a few lines:
as §1

For test [6], the system named is DCC. Briefly: Co-immunoprecipitation of DCC with myc-tagged myosin-X MyTH4–FERM. It is filed as cell-based. Conditions: HEK293T cells, anti-myc antibody, immunoblot.

Residue numbers refer to the chain shown, from its start. In names and notes the source's numbering stands. Where no end group is shown, it is not given here.

Consider “β-tubulin C-terminal acidic tail peptide: GST-fused C-terminal acidic tail peptide of β2B-tubulin (390–445) ({GST}-RRKAFLHWYTGEGMDEMEFTEAESNMNDLVSEYQQYQDATADEQGEFEEEEGEDEA; not fully specified)”, for which, in test [1], the “binding of tubulin C-terminal acidic tail peptides” value was “binds”.
Same read-out and setting: the entry for “α-tubulin C-terminal acidic tail peptide: GST-fused C-terminal tail peptide of α1A-tubulin (399–451)” is “binds”.

B1: GST-fused DCC P3 peptide (residues 1390–1447) (peptide, UniProt P43146 1390-1447, looked up)
chain: ARSPLLPVSVPTAPEVSEESHKPTEDSANVYEQDDLSEQMASLEGLMKQLNAITGSAF
Take B1: the binding result in test [2] was “binds”.

B2: GST-fused β2B-tubulin C-terminal acidic tail peptide (390–445) (peptide, UniProt Q9BVA1 390-445, looked up)
chain: RRKAFLHWYTGEGMDEMEFTEAESNMNDLVSEYQQYQDATADEQGEFEEEEGEDEA
modifications: also: GST-fused (side not given here)
Take B2: the binding result in test [3] is “binds”.

B3: Myo-X (K1647D/K1650D) (protein)
chain: T1 sequence (looked up)
modifications: left off: His6, N-terminal, cleaved
On to B3, for which, in test [4], the “binding to β2B-tubulin C-terminal tail peptide” value is “abolished binding”. For the same molecule, the “binding to DCC P3 peptide” value in test [5] was “only weakly affected binding”; in test [5] (listed as K1647D/K1650D), “only a slight reduction in DCC binding”.

B4: Myo-X (F2002K) (protein)
chain: T1 sequence (looked up) with D162K, D165K, F497K
modifications: left off: His6, N-terminal, cleaved
On to B4, for which the “binding to β2B-tubulin C-terminal tail peptide” value in test [4] is “no effect on tubulin tail binding”; in test [4] (listed as F2002K), “no effect on binding to the tubulin tail”. Further, the results for the “binding to DCC P3 peptide” value in test [5] and in test [5] (listed as F2002K) were “abolished the binding” and “abolished DCC binding”, respectively.

B5: myc-tagged myosin-X MyTH4–FERM cassette: myc-tagged full-length MyTH4–FERM cassette (residues 1486–2058) (protein)
chain: TRWSSAIQNVTDTKAPIDTPTQQLIQDIKENCLNSDVVEQIYKRNPILRYTHHPLHSPLLPLPYGDINLNLLKDKGYTTLQDEAIKIFNSLQQLESMSDPIPIIQGILQTGHDLRPLRDELYCQLIKQTNKVPHPGSVGNLYSWQILTCLSCTFLPSRGILKYLKFHLKRIREQFPGSEMEKYALFTYESLKKTKCREFVPSRDEIEALIHRQEMTSTVYCHGGGSCKITINSHTTAGEVVEKLIRGLAMEDSRNMFALFEYNGHVDKAIESRTVVADVLAKFEKLAATSEVGDLPWKFYFKLYCFLDTDNVPKDSVEFAFMFEQAHEAVIHGHHPAPEENLQVLAALRLQYLQGDYTLHAAIPPLEEVYSLQRLKARISQSTKTFTPCERLEKRRTSFLEGTLRRSFRTGSVVRQKVEEEQMLDMWIKEEVSSARASIIDKWRKFQGMNQEQAMAKYMALIKEWPGYGSTLFDVECKEGGFPQELWLGVSADAVSVYKRGEGRPLEVFQYEHILSFGAPLANTYKIVVDERELLFETSEVVDVAKLMKAYISMIVKKRYSTTRSASSQGSSR
modifications: left off: myc, end not stated, kept
As to B5, the “co-immunoprecipitation of DCC” value in test [6] is “co-immunoprecipitation of DCC”.

B6: myc–MyTH4–FERM(ΔC): residues 1486–1954, lacks subdomain C of the FERM domain (protein)
chain: TRWSSAIQNVTDTKAPIDTPTQQLIQDIKENCLNSDVVEQIYKRNPILRYTHHPLHSPLLPLPYGDINLNLLKDKGYTTLQDEAIKIFNSLQQLESMSDPIPIIQGILQTGHDLRPLRDELYCQLIKQTNKVPHPGSVGNLYSWQILTCLSCTFLPSRGILKYLKFHLKRIREQFPGSEMEKYALFTYESLKKTKCREFVPSRDEIEALIHRQEMTSTVYCHGGGSCKITINSHTTAGEVVEKLIRGLAMEDSRNMFALFEYNGHVDKAIESRTVVADVLAKFEKLAATSEVGDLPWKFYFKLYCFLDTDNVPKDSVEFAFMFEQAHEAVIHGHHPAPEENLQVLAALRLQYLQGDYTLHAAIPPLEEVYSLQRLKARISQSTKTFTPCERLEKRRTSFLEGTLRRSFRTGSVVRQKVEEEQMLDMWIKEEVSSARASIIDKWRKFQGMNQEQAMAKYMALIKEWPGYG
modifications: left off: myc, end not stated, kept
Regarding B6, the “co-immunoprecipitation of DCC” value in test [6] is given as “no interaction”.
